Sampled rows, rich in hits. Any-hit rate of the full collection: about 3.6%.
BB579 growth dn: growth inhibitors of yeast BB579 in restrictive medium, primary screen, yeast lifespan-shortening project, S. cerevisiae; OD615, 48 h; 0.51% of 140,000 active; AID 804, 2007; inhibition, % at 10 µM;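 active = inhibition above a set limit, 3 SD over the mean compound inhibition, cut at about 44% in these data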
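System: DeaD yeast strain BB579; buffer or medium: CSMM-D dextrose restrictive medium; technique: OD at 615 nm; schedule: 4 h cell preincubation, 48 h compound exposure, 30 °C humidified; doses: single 10 µM dose; controls: amphotericin B 10 µg/mL, positive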
Measles CPE: compounds protecting cells from measles virus cytopathic effect, primary screen, measles RdRp inhibitor project, single point, MLSMR library, absorbance | 1.5% of 140,000 active | Measles virus-infected cells, CPE protection | protection (pct of control), % at 4 µM; in the data active = protection mostly above about 24%, no sharp cut-off; inactive = mostly below about 26%
Yeast lifespan up: compounds extending yeast replicative lifespan, primary screen, S. cerevisiae, OD615; S. cerevisiae growth with nicotinamide; deaD strain in restrictive glucose medium; inhibition of the nicotinamide effect, % at 10 µM; 0.68% of 130,000 active; AID 775, 2007;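 active = inhibition above a set limit, placed 3 SD over the median of all compounds, cut at about 26% in these data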;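 note: 0% = nicotinamide-treated wells and 100% = cells grown without nicotinamide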
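assay system = DeaD-strain S. cerevisiae | buffer or medium = restrictive glucose medium | reagent = 1.5 mM nicotinamide | compound = 10 µM single point, 0.25% DMSO | incubation = 48 h compound exposure at 30 °C, humidified | signal = OD615 measurement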
RAM network inh: inhibitors of the yeast RAM network, primary screen, dse1pr::URA3 reporter, 5-FOA selection; S. cerevisiae dse1pr::URA3 reporter, 5-FOA growth OD615, 2 d; analog-sensitive cbk1-as2 kinase mutant strain; inhibition, % at 50 µM; 1.8% of 190,000 active; AID 868, 2007;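 active = inhibition above a set limit, 3 SD over mean compound inhibition, cut at about 8.4% in these data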;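 note: 0% = DMSO-only wells with no growth and 100% = 10 µM 1-NA-PP1 full growth; inhibition rescues growth on 5-FOA so higher OD means more RAM inhibition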
Active calls of the source: *; . = not tested or not shown.

SMILES | BB579 growth dn | Measles CPE | Yeast lifespan up | RAM network inh
CCOC(=O)c1c(CSc2cccs2)n(C)c2cc(Br)c(O)c(CN(C)C)c12 | . | . | . | 1.3
O=C(Cn1cnc2ccc(Br)cc2c1=O)c1cccs1 | -26.7 | 11.8 | 7.3 | 4.6
Cc1ccccc1OCc1nc(-c2ccc(NC(=O)c3ccco3)cc2)no1 | -39.3 | 71.2* | -8.5 | 2.7
CCC(C(=O)NCc1ccccc1OC)c1ccccc1 (configuration not stated) | . | . | . | 0.8
COc1ccc(O[C@H]2C=C[C@@H](c3ccccc3)O[C@@H]2COC(=O)CC/C(C)=N/OC[C@@H](O)COCc2ccco2)cc1 | -28.6 | 6.6 | 0.7 | 7.1
N#CC1=C(N)N2C(=C(C#N)C1c1cccc(Br)c1)Nc1ccccc12 (configuration not stated) | -44.5 | 23.4 | 1.4 | 8.9*
COc1cccc(C(=O)Oc2cc(-c3ccccc3)no2)c1 | 22.4 | 12.0 | 9.2 | 0.0
CCOC(=O)c1cc(CC)sc1NC(=O)c1cc(OC)c(OC)c(OC)c1 | -103.9 | 12.6 | -9.4 | 11.2*
CCOC(=O)C1CCN(c2c([N+](=O)[O-])c(C(Cl)Cl)nn2-c2ccccc2)CC1 | -17.4 | 9.9 | 2.1 | 7.6
COc1cc2c(cc1NC(=O)CSc1ccc(C)cc1)oc1ccccc12 | -63.3 | 4.4 | -1.2 | 4.3
CS(=O)(=O)N(Cc1ccccc1)c1ccc(C(=O)NCc2cccnc2)cc1 | -15.9 | 22.9 | -5.0 | -0.2
CC1CCc2nc(N)c(C#N)c(-c3cccnc3)c2C1 (configuration not stated) | -5.7 | 75.7* | -2.5 | -0.6
CCN(CC)S(=O)(=O)c1cc(C(=O)OCC(=O)Nc2cccc(S(=O)(=O)N(C)C)c2)ccc1F | . | . | . | 9.2*
Cc1ccccc1C(=O)NNC1=NCCC1 | -22.2 | 4.3 | 28.8* | 3.8
Cc1ccc(S(=O)(=O)n2nnc3ccccc32)c(C)c1C | . | . | . | 1.7
Nc1c(C(=O)NCc2ccc3c(c2)OCO3)c2nc3ccccc3nc2n1CCCN1CCOCC1 | -35.9 | 9.7 | -24.8 | 9.8*
CC1CN(c2oc(Cc3cccc4ccccc34)nc2C#N)CC(C)O1 (configuration not stated) | -4.1 | 23.2 | -13.2 | 9.9*
COc1ccc(C(=O)N2CCOC2CNC(=O)C(=O)NCc2ccco2)cc1 (configuration not stated) | . | . | . | 3.1
Cc1ccc(C(=O)Nc2nc3ccccc3n3nnnc23)cc1 | -15.8 | 20.6* | -20.6 | 1.1
CCc1c(C)c(C#N)c2nc3ccccc3n2c1Cl | 17.9 | 0.0 | 27.6* | 6.0
CCOc1ccc(-n2c(SCC(=O)Nc3cc(C)on3)nnc2-c2c[nH]c3ccccc23)cc1 | -40.3 | 8.6 | -12.5 | 8.6*
CC(C)Cn1c(-c2ccc(Cl)cc2)cnc1SCC(=O)N1CCOCC1 | -9.8 | 95.5* | -10.1 | 2.6
COc1ccc(-c2nn(CCC(=O)O)cc2/C=C2\SC(N)=NC2=O)cc1OC | -12.7 | 8.9 | 0.2 | 3.0
COc1ccc(/C=C2/SC(=S)N(CCC(=O)O)C2=O)cc1 | -57.4 | 5.5 | -8.7 | 4.4
Cc1cc2cc(CNC(=S)Nc3ccc(OC(F)(F)F)cc3)ccc2n1C | -26.7 | 14.4 | 7.9 | 4.0
SMILES | BB579 growth dn | Measles CPE | Yeast lifespan up | RAM network inh
CCCn1c(CN(C)Cc2ccccc2)nc2c1c(=O)n(C)c(=O)n2C | -23.8 | 5.8 | . | -0.5
COCCCn1c(=O)/c(=C\c2ccccc2OC(F)F)s/c1=C(/C#N)C(=O)N1CCOCC1 | . | . | . | 9.1*
CCSc1ccccc1C(=O)N1CCCC1 | -14.3 | 5.3 | -11.5 | -0.3
CCOc1ccc(C2C(C(=O)c3ccc(C)o3)=C(O)C(=O)N2CCN2CCOCC2)cc1OC (configuration not stated) | -32.4 | 11.7 | -3.6 | -0.5
Cc1ccc(-c2nc(C3CCCN(S(=O)(=O)c4ccc(C(F)(F)F)cc4)C3)no2)cc1 (configuration not stated) | -36.7 | 30.6* | -27.9 | 2.5
NS(=O)(=O)c1cccc(NS(=O)(=O)c2ccc(/C=C/C(=O)OCC(=O)c3ccccc3)cc2)c1 | . | . | . | 3.5
C=CCSc1nc2sc3c(c2c(=O)n1CC)CCc1ccccc1-3 | -30.1 | 3.2 | -2.6 | 9.2*
Cc1cccc(C)c1NC(=S)N(CCCN1CCCCC1)Cc1ccco1 | . | . | . | 1.0
O=C1NCCCC1C(=O)N/N=C/c1cccc(O)c1 (configuration not stated) | 100.4* | 2.3 | -1.3 | -0.1
Clc1cc(Cl)c(OCc2nc(-c3ccccn3)no2)cc1Cl | -68.1 | 3.5 | -0.6 | 10.8*
C/C(=N\NC(=O)C1CC1)c1cccs1 | -51.5 | 5.0 | 27.2* | 3.4
Cc1cccc(-c2nc(CS(=O)CC(=O)NC3CCCC3)c(C)o2)c1 (configuration not stated) | -24.9 | 8.6 | -10.1 | 1.6
C=CCSc1nc2sc3c(c2c(=O)n1CC=C)CCc1ccccc1-3 | 0.8 | 18.1 | -0.8 | -0.8
CCSC(=Nc1ccccc1)Nc1ccccc1 | . | . | . | 2.5
COc1ccc(NS(=O)(=O)c2ccc3nc(COc4ccc(Cl)c(C)c4)[nH]c3c2)cc1 | -24.9 | 19.4 | 0.2 | 3.4
CCOc1ccc(C2=C(C=Nc3c(C)n(C)n(-c4ccccc4)c3=O)C(c3ccc(F)cc3)c3ccccc3O2)cc1 (configuration not stated) | -49.1 | 30.5 | -2.7 | 8.5*
CCOC(=O)N1CCC(NC(=O)CN2C(=O)CSc3ncccc32)CC1 | 12.3 | 29.7* | -11.2 | 1.5
CCOC(=O)c1ccc2c(c1)n(CCO)c(C)[n+]2CC | 7.9 | 11.2 | 71.2* | 0.5
O=C1C(Cl)=C(Nc2ccccc2)C(=O)c2ccccc21 | -15.8 | 6.0 | 2.3 | 1.5
CC(C)OCCCN1CN(S(=O)(=O)c2cccc(Cl)c2)c2nc3ccccc3nc21 | -32.8 | 15.5 | -0.2 | 9.1*
CCCn1c(=O)c(C(=O)N/N=C/c2ccccc2F)c(O)c2ccccc21 | . | . | . | 3.4
CC1(C(=O)OCC(=O)Nc2ccc3ccccc3c2)CC1(Cl)Cl (configuration not stated) | . | . | . | 5.3
COCCCNC(=S)NNC(=O)Cn1nc(C)c(Br)c1C | -38.9 | 17.8 | 4.8 | 1.4
COCc1cc(C)nc(SCC(=O)Oc2ccccc2)c1C#N | . | . | . | 9.1*
O=S(=O)(N/N=C\c1ccc(-c2ccccc2Cl)o1)c1ccccc1 | -43.6 | 7.7 | . | 10.1*
SMILES | BB579 growth dn | Measles CPE | Yeast lifespan up | RAM network inh
O=c1cccc2n1Cc1cc3ccccc3nc1-2 | 46.0* | 1.6 | -4.8 | 1.5
Cc1ccc(CC(=O)Nc2ccc(F)c([N+](=O)[O-])c2)cc1C | . | . | . | 2.0
COc1ccc(-c2cc(C(F)(F)F)nc(SCCC(=O)NCc3ccccc3)n2)cc1 | -28.3 | 4.3 | 1.0 | 9.6*
O=C1C=CCC(/C=C/c2ccccc2)O1 (configuration not stated) | -59.6 | 2.9 | 41.1* | -0.1
Cc1ccc(S(=O)(=O)N(CC(=O)NCCC2=CCCCC2)Cc2ccccc2F)cc1 | -32.3 | 5.2 | 18.6 | 7.7
CCCOC(=O)c1ccc(Oc2cn[nH]c2-c2ccc(OCC)cc2O)cc1 | 63.8* | 8.1 | -26.1 | 2.8
CS(=O)(=O)N1CCN=C1SCc1ccc([N+](=O)[O-])cc1 | . | . | . | 0.9
CSc1nnc2c3ccccc3n(CCc3ccccc3)c2n1 | -20.2 | 54.9* | -4.3 | 1.2
COc1ccc(/C=C2/C(=O)N(Cc3ccccc3)N=C2C)cc1 | -56.4 | 5.9 | 26.7* | 1.1
CCOc1cc(Br)c(Br)c(C=Nc2ccc(NC(C)=O)cc2)c1O | -13.0 | 5.8 | 48.9* | -0.8
Cc1cc(C)n(-c2nc3nonc3nc2Nc2cccc(C)c2C)n1 | -16.0 | 31.2* | -4.7 | 3.8

Screening results deposited in PubChem BioAssay by several laboratories.
